What all share (assay type): cell-based
One test deals with T1, rP2X2 Val70Vah (Rattus norvegicus, UniProt P49653).
T1 sequence (P49653 1-472): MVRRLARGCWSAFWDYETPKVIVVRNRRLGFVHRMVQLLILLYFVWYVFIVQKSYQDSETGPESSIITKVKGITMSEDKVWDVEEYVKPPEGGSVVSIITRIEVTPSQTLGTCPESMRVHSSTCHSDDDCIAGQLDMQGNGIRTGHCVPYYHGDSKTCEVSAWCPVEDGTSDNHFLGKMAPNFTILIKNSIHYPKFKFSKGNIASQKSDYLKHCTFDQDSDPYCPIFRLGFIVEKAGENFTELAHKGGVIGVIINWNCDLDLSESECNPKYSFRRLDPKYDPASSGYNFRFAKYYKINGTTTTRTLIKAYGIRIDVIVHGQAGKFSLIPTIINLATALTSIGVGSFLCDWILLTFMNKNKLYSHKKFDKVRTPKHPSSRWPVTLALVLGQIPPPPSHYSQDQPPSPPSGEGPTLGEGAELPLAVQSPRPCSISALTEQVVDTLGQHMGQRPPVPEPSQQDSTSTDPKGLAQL
The experiment in a line: Two-electrode voltage clamp, oocytes expressing rP2X2 Val70Vah.

Another test has as its target T2, rP2X2 Lys71Gln (Rattus norvegicus, UniProt P49653, K71Q).
T2 sequence (P49653 1-472 K71Q): T1 sequence (P49653 1-472) with K71Q
The experiment in a line: Two-electrode voltage clamp, oocytes expressing rP2X2 Lys71Gln. In a few lines: (§1)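 Mutations were made by site-directed mutagenesis. Xenopus oocytes were injected with rP2X2 mRNA and incubated in L-15 at 18°C. Two-electrode voltage clamp was done 1–2 days later at −40 mV under ND96 perfusion (pH 7.4). ATP concentration-response currents were normalised and fitted to a one-component Hill equation for EC50 and Hill coefficient. Results are mean ± SEM, tested by one-way ANOVA with Dunnett's test against WT.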
In general terms: In two-electrode clamp one electrode senses voltage and the other passes current.

For a further test, the target named is T3, rP2X2 Lys308Arg (Rattus norvegicus, UniProt P49653, K308R).
T3 sequence (P49653 1-472 K308R): T1 sequence (P49653 1-472) with K308R
The experiment in a line: Two-electrode voltage clamp, oocytes expressing rP2X2 Lys308Arg. A digest of the protocol: as §1

Another test concerns the target T4, rP2X2 Arg290Lys (Rattus norvegicus, UniProt P49653, R290K).
T4 sequence (P49653 1-472 R290K): T1 sequence (P49653 1-472) with R290K
Nature of the test: Two-electrode voltage clamp, oocytes expressing rP2X2 Arg290Lys. A digest of the protocol:
as §1

For the next test, the target named is T5, rP2X2 Thr184Ser (Rattus norvegicus, UniProt P49653, T184S).
T5 sequence (P49653 1-472 T184S): T1 sequence (P49653 1-472) with T184S
Nature of the test: Two-electrode voltage clamp, oocytes expressing rP2X2 Thr184Ser. In a few lines: as §1

Substitutions are numbered along the chain they refer to.

For `Nc1ncnc2c1ncn2[C@@H]1O[C@H](COP(=O)(O)OP(=O)(O)OP(=O)(O)O)[C@@H](O)[C@H]1O` [ATP, Adenosine 5′-triphosphate], the “Fold increase in EC50, Val70Vah versus WT” value at rP2X2 Val70Vah (Val70Vah compared with WT) is “fourfold”. Also, the EC50 amounted to 120 ± 2 µM on rP2X2 Val70Vah (Val70Vah, mean ± SEM); 6300 µM on rP2X2 Lys71Gln; 6000 µM at rP2X2 Lys308Arg; 460 ± 60 µM at rP2X2 Arg290Lys; 26 ± 3 µM on rP2X2 Thr184Ser. Moreover, on rP2X2 Thr184Ser (Thr184Ser compared with WT), the “Sensitivity to agonist (in words)” value is recorded as “WT-like sensitivity”.

A word on the EC50: it is the concentration at which the effect is half-maximal.

The values above are taken from paper PMC6605687 (The Journal of General Physiology, 2019).
